Published values collected from several papers.
Protocols differ between the studies behind these lines.
SIRT2: NAD-dependent protein deacetylase sirtuin-2 (SIRT2, Homo sapiens, UniProt Q8IXJ6)
AMY2: Pancreatic alpha-amylase (AMY2, Sus scrofa, UniProt P00690)
HSD11B2: 11-beta-hydroxysteroid dehydrogenase type 2 (HSD11B2, Homo sapiens, UniProt P80365)
CHRM2: Muscarinic acetylcholine receptor M2 (CHRM2, Homo sapiens, UniProt P08172)

With `CCCCNC(=S)NCCCC[C@H](NS(=O)(=O)c1cccc(F)c1)C(=O)N[C@@H](Cc1c[nH]c2ccccc12)C(=O)NC1CCC1` the inhibition was 32% (SIRT2; enzyme activity; inhibitor; 1 µM).
For `O=C(O)CN1CCN(CC(=O)O)CCN(CC(=O)O)CC1`, the inhibition was 0.85% (Hydroxyacylglutathione hydrolase, mitochondrial (Homo sapiens, UniProt Q16775); cell-free assay; 100 µM).
With `COc1cc(C=Cc2cc(-c3ccc(N(C)C)cc3)nc(O)n2)ccc1O` the inhibition was 50.3% (AMY2; enzyme activity; inhibitor; absorbance; 1.25 µg/mL).
With `Cn1c(CNC(=S)NCCCC[C@H](NS(=O)(=O)c2cccc(F)c2)C(=O)N[C@@H](Cc2c[nH]c3ccccc23)C(=O)NC2CCC2)n[nH]c1=S` the inhibition was 43% (SIRT2; enzyme activity; inhibitor; 30 µM).
`CC/C(=N\NC(=O)NCc1cccc(O)c1)c1ccc(O)c(C)c1O` gave an inhibition of -0.1% (Fibroblast growth factor receptor 3 (FGFR3, Homo sapiens, UniProt P22607, V555L); enzyme activity; inhibitor; 0.1 µM).
`Cc1cccc(N(O)N=Nc2ccc(S(=O)(=O)Nc3onc(C)c3C)cc2)c1` has an inhibition of 36.8% (AMY2; enzyme activity; inhibitor; 180 µg/mL).
The inhibition of `CC(=S)NCCCC[C@H](NC(=O)OCc1ccccc1)C(=O)N[C@@H](Cc1c[nH]c2ccccc12)C(=O)N[C@@H](CCC(=O)O)C(N)=O` is reported as 39% (SIRT2; enzyme activity; inhibitor; 10 µM).
The inhibition of `CCCN(O)N=Nc1ccc(S(=O)(=O)Nc2cc(C)on2)cc1` is reported as 31.6% (AMY2; enzyme activity; inhibitor; 120 µg/mL).
With `COc1cc(C=CC(=O)CC(c2ccc([N+](=O)[O-])cc2)n2ccnc2)ccc1O` (centres unmarked) the inhibition was 75.6% (AMY2; enzyme activity; inhibitor; absorbance; 5 µg/mL).
The inhibition of `CN(O)N=Nc1ccc(S(=O)(=O)Nc2nccs2)cc1` is reported as 78.9% (AMY2; enzyme activity; inhibitor; 300 µg/mL).
With `O=C(NC1CCC1)[C@H](Cc1c[nH]c2ccccc12)NC(=O)[C@H](CCCCNC(=S)NCc1n[nH]c(=S)o1)NS(=O)(=O)c1cccc(F)c1` the inhibition was 11% (SIRT2; enzyme activity; inhibitor; 30 µM).
For `COc1cc(C=CC(=O)CC(c2ccc(N(C)C)cc2)n2ccnc2)ccc1O` (centres unmarked), the inhibition was 58.2% (AMY2; enzyme activity; inhibitor; absorbance; 1.25 µg/mL).
With `C[C@H]1O[C@H](O[C@H]2[C@H](O)[C@@H](O)[C@@H](O[C@H]3[C@H](O)[C@@H](O)C(O)O[C@@H]3CO)O[C@@H]2CO)[C@H](O)[C@@H](O)[C@@H]1N[C@H]1C=C(CO)[C@@H](O)[C@H](O)[C@H]1O` (some centres unmarked) the inhibition was 84.7% (AMY2; enzyme activity; inhibitor; 150 µg/mL).
`CC(C)c1c(C(=O)Nc2ccccc2)c(-c2ccccc2)c(-c2ccc(F)cc2)n1CC[C@@H](O)C[C@@H](O)CC(=O)O` has an inhibition of less than 40% (HSD11B2; enzyme activity; inhibitor; 20 µM; lysate).
`CC(=S)NCCCC[C@H](NC(=O)OCc1ccccc1)C(=O)N[C@@H](Cc1c[nH]c2ccccc12)C(=O)N[C@@H](CC(N)=O)C(N)=O` has an inhibition of 26% (SIRT2; enzyme activity; inhibitor; 1 µM).
`Cc1ccc(N(O)N=Nc2ccc(S(=O)(=O)Nc3cc(C)on3)cc2)cc1` has an inhibition of 78.9% (AMY2; enzyme activity; inhibitor; 300 µg/mL).
For `CCOCCOCCOCCNC(=S)NCCCC[C@H](NS(C)(=O)=O)C(=O)N[C@H](C)C(=O)N[C@@H](CCCNC(=N)N)C(N)=O`, the inhibition was 13% (SIRT2; enzyme activity; inhibitor; 100 µM).
`CCCCc1oc2ccccc2c1C(=O)c1cc(I)c(OCCN(CC)CC)c(I)c1` has an inhibition of less than 40% (HSD11B2; enzyme activity; inhibitor; 20 µM; lysate).
For `Oc1cccc(Nc2nc(-c3ccc(F)cc3F)cs2)c1`, the inhibition was -43.3% (CHRM2; cell-free assay; 10 µM).
`CCCCCCCCCCC[C@@H](C[C@@H]1OC(=O)[C@H]1CCCCCC)OC(=O)[C@H](CC(C)C)NC=O` has an inhibition of 92.2% (Pancreatic triacylglycerol lipase (PNLIP, Sus scrofa, UniProt P00591); enzyme activity; inhibitor; absorbance; 50 µg/mL).
With `CCCC(=S)NCCCC[C@H](NS(C)(=O)=O)C(=O)N[C@H](C)C(=O)N[C@@H](CCCNC(=N)N)C(N)=O` the inhibition was 31% (SIRT2; enzyme activity; inhibitor; 10 µM).
`CCC(C)(C)C(=O)O[C@H]1C[C@@H](C)C=C2C=C[C@H](C)[C@H](CC[C@@H]3C[C@@H](O)CC(=O)O3)[C@H]21` gave an inhibition of less than 40% (HSD11B2; enzyme activity; inhibitor; 20 µM; lysate).
`COc1cc(C=Cc2cc(-c3ccccc3)nc(O)n2)ccc1O` gave an inhibition of 66.3% (AMY2; enzyme activity; inhibitor; absorbance; 2.5 µg/mL).
`Cc1cc(NS(=O)(=O)c2ccc(N=NN(O)c3ccccc3)cc2)no1` has an inhibition of 52.6% (AMY2; enzyme activity; inhibitor; 180 µg/mL).
With `CCCCCCCCCCCCCC(=O)NNCCC[C@H](NC(=O)OCc1ccccc1)C(=O)N[C@@H](Cc1c[nH]c2ccccc12)C(=O)NC(C)C` the inhibition was 19% (SIRT2; enzyme activity; inhibitor; 100 µM).
For `O=C(c1ccc(F)cc1)N(Cc1ccccc1)C1CCCCC1`, the inhibition was 16% (CHRM2; cell-free assay; 10 µM).
`Cc1noc(NS(=O)(=O)c2ccc(N=NN(O)c3ccccc3)cc2)c1C` has an inhibition of 73.7% (AMY2; enzyme activity; inhibitor; 300 µg/mL).
For `O=C(c1ccc(Cl)cc1)N(Cc1ccccc1)C1CCCCC1`, the inhibition was 5.1% (Amine oxidase [flavin-containing] A (Maoa, Rattus norvegicus, UniProt P21396); cell-free assay; 10 µM).
`Cc1ccc(N(O)N=Nc2ccc(S(=O)(=O)Nc3onc(C)c3C)cc2)cc1` has an inhibition of 21.1% (AMY2; enzyme activity; inhibitor; 60 µg/mL).
